Here are results for 96 compounds from ChEMBL document CHEMBL4513216, “Probing the Open Global Health Chemical Diversity Library for Multistage-Active Starting Points for Next-Generation Antimalarials” (ACS Infect Dis, 2020).

A short description of this series: Toxicity liver stage against HepG2, at 10uM. Also on record: test concentration 10 uM, cell line HepG2-A16-CD81EGFP. Particulars: human, HepG2-A16-CD81EGFP cells; read-out: INHIBITION
In kind it is cell-based. Put shortly:
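Uninfected HepG2-A16-CD81EGFP cells, 3 × 10^3 per well, 1536-well, plated on prespotted compound at 10 μM final, parasite-free screening media added to match infected plates; puromycin 10 μM positive, DMSO 0.5% negative; run in parallel with 48 h PbLuc assay at 37 °C, 5% CO2; viability by CellTiter-Glo luminescence, normalized to controls.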
As for `CC(=O)NCCC(=O)NCc1cccnc1-n1cnc2ccccc21`, the cytotoxicity at 10 µM is -14.2%.
For `CC(C)NC(=O)C[C@@H]1CCNC[C@@H]1Cc1cc(-c2ccccc2)on1` the value was -0.626%; for `O=C1CSC(c2ccc(O)cc2)c2c(n(C3CCOCC3)[nH]c2=O)N1` (stereo unspecified), 2.84%.
For `O=S(=O)(NCC(c1ccsc1)N1CCCCCC1)c1cccs1` (stereo unspecified) the value was 2%; for `CCOCC(=O)NCC1CCN(Cc2ccsc2)CC1`, 11.1%.
In the case of `CN(C)C(=O)c1cnn2c1OCCC2` it was -6.59%; in that of `CSc1ccccc1NC(=O)C1CSc2ncc(C)c(=O)n2C1` (stereo unspecified), -1.31%.
Take `CC(=O)N1CCC2(CC1)C(=O)N(c1ccc(C)nc1)CCN2CC(C)C`: the cytotoxicity at 10 µM amounted to 22.2%.
In the case of `O=C(C1CC=CC1)N1CCC2(CCN(Cc3cccc(F)c3)CC2)C1` it was -4.48%; in that of `O=C(C1CC1)N1CCC2(COCc3cnc(N4CCOCC4)nc32)C1` (stereo unspecified), 5.31%.
For `Cc1ccc(C(=O)Oc2cc(=O)n3cccc(C)c3n2)cc1` the value was 5.62%; for `Cc1nc(O)cc([C@@H]2CN(C(=O)C3CC3)C[C@H]2c2ccccc2F)n1`, 4.95%; for `Cc1nc2c(c(NCCCN3CCOCC3)n1)CCN(C)C2`, 8.12%.
In the case of `Cc1cc(-c2cnc(NC3CCCCC3)nc2-c2ccco2)on1`, the cytotoxicity at 10 µM was -16.4%.
In the case of `O=C(c1ccco1)N1CCCC(c2cc(C(F)(F)F)n3ncnc3n2)C1` (stereo unspecified) it was -3.55%.
For `Cc1cc(C)c2cc(CNCc3ccco3)c3nn(C)c(=O)n3c2c1` the value was -13.6%; for `Cc1cncc(C2CCCN(Cc3ccncc3)C2)n1` (stereo unspecified), -9.8%.
For `CC(C)NC(=O)N1CCC(c2nnc3n2CCNC3)CC1` the value was 10.4%; for `CCc1nnsc1C(=O)NCc1nnc2n1CCC2`, 0.371%; for `COc1ccc(C(=O)N2CCOc3ccncc32)cc1`, 12.8%.
Turning to `CCN(CC)c1ncc(Cl)c(C(=O)NC2CCC(O)CC2)n1` (stereo unspecified), the cytotoxicity at 10 µM is -43.5%.
Turning to `O=C(NCC1(O)CCC1)c1c(O)cc(F)cc1F`, the cytotoxicity at 10 µM was 6.22%.
For `N#Cc1ccccc1CN1CCc2sccc2C1` the value was -0.572%; for `CC(C)C(CNC(=O)CCn1cncn1)N1CCc2ccccc2C1` (stereo unspecified), -162%.
Turning to `CCCN(Cc1ccccc1O)C(=O)Nc1cnn(CCOC)c1`, the cytotoxicity at 10 µM stood at 23.8%.
In the case of `CC(Oc1cccc(Cl)c1)C(=O)Nc1cnn(CCN(C)C)c1` (stereo unspecified), the cytotoxicity at 10 µM is -12.5%.
In the case of `Cc1cc(C2NC(=O)CN2Cc2ccc(Br)cc2)cc(C)c1O` (stereo unspecified) it was 4.12%; in that of `Cn1c(=O)[nH]c2cc(C(=O)OCCCn3ccccc3=O)ccc21`, 1.34%.
For the compound `Cc1ccc(-c2cc(CNCCn3cc(C)cn3)on2)cc1`, the cytotoxicity at 10 µM is -7.22%.
For `CCCn1cc(NC(=O)c2ccc(S(=O)(=O)CC)cc2)ccc1=O` the value was 2.99%; for `Cc1cnc(CN(C)Cc2cc3c(cc2OC(F)F)OCO3)o1`, -8.78%.
In the case of `Cc1cnc(CN(C)C2CCN(Cc3ccc(Cl)s3)C2)o1` (stereo unspecified) it was 5.33%; in that of `CCn1ccnc1CNCC(c1ccc(C)s1)N1CCOCC1` (stereo unspecified), 6.41%; in that of `COc1cccc(CN(C)C(=O)CN2CCN(c3nccs3)CC2)c1`, -3.98%.
In the case of `CNC(=O)CCNC(=O)Nc1cccc(Cl)c1SC(F)F` it was 1.29%.
Turning to `c1cnnc(N2CCCC(NCc3nc(-c4cccs4)no3)C2)c1` (stereo unspecified), the cytotoxicity at 10 µM was determined as 15.8%.
Consider `CC1CCCCN1C(=O)c1n[nH]c(=O)c2ccccc12` (stereo unspecified), for which the cytotoxicity at 10 µM was -0.402%.
In the case of `CCN(CC)C(=O)CN(C)C(=O)c1ccc(-c2ccsc2)nc1C` it was 18.1%.
In the case of `CC(CNS(C)(=O)=O)c1ccc(F)c(F)c1` (stereo unspecified), the cytotoxicity at 10 µM is -4.71%.
With `CN(C)c1ccc(CCCNC(=O)NCC(O)c2cccs2)cc1` (stereo unspecified), the cytotoxicity at 10 µM was -2.59%.
`CN(Cc1ccco1)C(=O)Nc1ccc(=O)n(C)c1`: the cytotoxicity at 10 µM was -43.1%.
As to `CC(NC(=O)N(C)Cc1ccncc1)c1cn(-c2ccccc2)nn1` (stereo unspecified), the cytotoxicity at 10 µM was -47.7%.
For `Cn1cnnc1C1CCCN(C(=O)c2cc(-c3ccccc3)on2)C1` (stereo unspecified) the value was 7.36%.
For `CC(NC(=O)Cc1cccs1)(C(N)=O)c1cccc(Cl)c1` (stereo unspecified) the value was 11.3%; for `COC(=O)CCN(C)Cc1cc(Br)cs1`, 0.311%.
For `CC(C)(C)c1ncc(CNc2ccccc2Cn2cncn2)s1` the value was 48.7%.
Regarding `CC(C)n1c2ccccc2c2c1cc(C(=O)NC1CC1)n2C(=O)N(C)C`, the cytotoxicity at 10 µM was -109%.
In the case of `Cn1cc(C[C@H]2[C@H](O)CCN2C(=O)c2ccsc2)cn1` it was -72.6%; in that of `COc1cccc([C@H]2CN(C(=O)c3scc4c3CCCC4)C[C@@H]2N)c1`, -3.45%; in that of `CC(CCCC(C)(C)O)Nc1ccc(-c2nccn2C)nn1` (stereo unspecified), 3.96%.
Take `c1cnn(Cc2ccc(CN3CCC4(CCNCC4)C3)cc2)c1`: the cytotoxicity at 10 µM is -15.6%.
In the case of `Cc1ccc(N2CCN(c3ccccc3C)CC2C)nn1` (stereo unspecified) it was 13.2%; in that of `O[C@@H]1CN(c2cnc3ccccc3n2)CC[C@H]1c1ccc2c(c1)OCO2`, 22.4%.
With `NCc1cc(NCC(c2ccccn2)N2CCOCC2)ncn1` (stereo unspecified), the cytotoxicity at 10 µM is -47.5%.
Take `Cc1ccc(-n2cccn2)cc1S(=O)(=O)N1C[C@H](C2CC2)[C@@H](N)C1`: the cytotoxicity at 10 µM worked out at 0.479%.
For `CN1CC2(CCCN(c3cc(N4CCCCC4)ncn3)C2)OC1=O` (stereo unspecified), the cytotoxicity at 10 µM was -39.7%.
In the case of `CCCn1cc(C(=O)NCC(=O)NC2CC2)c(C)n1` it was -3.91%; in that of `CCC(CC)CN1CCC(n2cc(C3CCCC3)nn2)CC1`, 3.92%; in that of `CCC(CNc1ncnc2oc(C)nc12)Cc1ccccc1` (stereo unspecified), 1.23%.
With `COCCNc1cc(-c2ccccc2C(N)=O)c2cc[nH]c2n1`, the cytotoxicity at 10 µM was -2.32%.
On to `CCNCCOc1ccc(-c2cc(N)nc3[nH]ccc23)cc1`, for which the cytotoxicity at 10 µM amounted to 24.3%.
In the case of `N[C@@H]1CC[C@H](C(=O)NCCn2cc(Cl)cn2)C1` it was -36.4%; in that of `Cc1cc(C)n(CC(C)NCc2cnc3c(C)cccn23)n1` (stereo unspecified), 1.44%; in that of `COC(=O)[C@H]1C[C@@H](O)CCN1S(=O)(=O)c1cc(C)c(Cl)cc1C`, -0.566%.
In the case of `Cc1nc(C)c(C)c(NCCSc2ccccn2)n1` it was -4.23%; in that of `CN(C)C(=O)c1cc(-c2cnc(N)nc2)nc2cc(F)ccc12`, 2.54%.
Turning to `COc1coc(CN2CCCC(CCc3ccccc3F)C2)cc1=O` (stereo unspecified), the cytotoxicity at 10 µM is -1.62%.
For `CCCS(=O)(=O)N1CCN(c2ccnc(N3CCCCC3)n2)CC1` the value was 0.805%; for `CCn1ccnc1C1CCN(Cc2cccc(Cl)c2)CC1`, -9.45%; for `O=C(Cc1ccc(O)c(Cl)c1)N1CCCCC1CCn1cccn1` (stereo unspecified), -13.6%.
In the case of `Cc1cc(C)n(NC(=O)c2ccc(Cl)cc2Cl)c(=O)c1` it was -7.05%.
For `CN1CCCC[C@@H]2[C@H]1[C@@H](c1ccccc1)CCN2C(=O)c1ccccc1` the value was -4.3%.
With `CC(C)c1ccc(CN2CCN(C(=O)c3cc(C4CC4)[nH]n3)CC2)cc1`, the cytotoxicity at 10 µM amounted to 39.7%.
For `O=C(NCCCNc1ccc(C(F)(F)F)cn1)c1ccc2c(c1)OCO2`, the cytotoxicity at 10 µM is -8.51%.
For `O=C(CS(=O)(=O)Cc1cc(Cl)c2c(c1)OCCCO2)NCC1CC1`, the cytotoxicity at 10 µM was 1.07%.
Turning to `CCCC(C#N)NC(=O)c1cc(Br)c2c(c1)OCCO2` (stereo unspecified), the cytotoxicity at 10 µM is -9.2%.
Take `CCc1nc2n(n1)CC(NCc1nnc(C(C)C)o1)CC2` (stereo unspecified): the cytotoxicity at 10 µM was -15.7%.
For `CC(=O)NCCNC(=O)CN1CCCC1c1c(C)nn(C)c1C` (stereo unspecified) the value was -25.1%.
As for `Cc1cccc(-n2ncc(C(=O)N3CCn4c(C)nnc4C3)c2C)c1`, the cytotoxicity at 10 µM turned out to be 2.14%.
For `CC(C)(C)c1nnc(CN2CCOC(Cn3cccn3)C2)o1` (stereo unspecified) the value was -10.2%; for `COc1cc(CNCc2ccc(NC(=O)NC(C)C)cc2)cc(OC)c1`, 0.347%.
For `CC(C)c1nc(CC(=O)Nc2nc(CN3CCCCCC3)cs2)cs1` the value was 6.02%.
In the case of `CCN1CCC2(CC1)OCCN2C(=O)c1cc(Cl)c(OC)c(Cl)c1` it was 9.31%; in that of `O=C(COC[C@]12COC[C@H]1CN(C1CCC1)C2)N1CCCC1`, -102%; in that of `CC(C)c1ccc(CN2CCC3(CCCN(c4nncs4)C3)C2)cc1` (stereo unspecified), -1.15%.
As for `CCOC(=O)[C@]12CCCN(Cc3cccs3)C[C@H]1CN(CC(C)C)C2`, the cytotoxicity at 10 µM is 10.8%.
For `Cn1cc(CN2CC[C@@H]3[C@@H]2CCN3Cc2ccc3c(c2)OCO3)cn1` the value was -3.63%; for `COc1ccccc1C(=O)N1Cc2cc(C)ccc2OCC1CN(C)C` (stereo unspecified), 5.2%; for `c1cnc(N2CCCC(NCc3ccc(-n4ccnc4)cc3)C2)nc1` (stereo unspecified), -7.55%.
On to `c1cnc(NCc2cncc3c2CCN(Cc2ccsc2)C3)nc1`, for which the cytotoxicity at 10 µM is -74.4%.
For `COc1ccccc1CN1C[C@@H]2COC[C@]2(COCc2ccncc2)C1`, the cytotoxicity at 10 µM was -70.9%.
For `Fc1cnc(N2C[C@H]3CN(Cc4cccc(F)c4)C[C@H]3C2)nc1` the value was 10.4%; for `CN(C)C(=O)CN1C[C@H]2CCN(Cc3ccccc3)CC[C@H]2S1(=O)=O`, 9.82%; for `Cc1nc(CN2CCc3ncnc(-c4ccsc4)c3CC2)cs1`, -79.8%.
In the case of `CC(Cc1ccccc1F)NC(=O)CCC1=NC(=C2N=CN=N2)NO1` (stereo unspecified) it was 7.69%; in that of `CCNc1ncc(CN2C[C@@H]3CC[C@H]2CN(C(=O)C2CCC2)C3)cn1`, 6.29%.
